Tests used:
[1] = cytotoxicity toward MRC5 cells, same conditions without virus infection; assay type: cell-based; conditions: human
Method in brief: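 Run in parallel with the antiviral CPE assay under identical conditions without virus infection. MRC5 cells were seeded at 20,000 cells/well and cultured overnight at 37 °C, 5% CO₂. Test compound diluted in assay medium was added; final DMSO 0.5%. Viability was read by CellTiter Glo. Single-point at 25 μM; CC50 by four-parameter log(inhibitor) vs response variable-slope regression.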

[2] = system: human coronavirus (HCoV) 229E; assay: cytopathic effect; assay type: cell-based; conditions: for inhibition at 25 µM: unidentified human coronavirus, MRC5, read-out: normalized inhibition % (25 μM); for inhibition of HCoV 229E in words: 25 μM, MRC5 cells
Method in brief: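 MRC5 cells were seeded at 20,000 cells/well and grown overnight at 37 °C, 5% CO₂. Test compound diluted in assay medium was added, then HCoV 229E diluted in assay medium; final DMSO 0.5%. CPE was read by CellTiter Glo. Protection at each concentration was normalized to virus-only control. Screen at 25 μM; EC50 from full dose–response by four-parameter variable-slope nonlinear regression.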

| Structure (SMILES) | cytotoxicity at 3 days, 25 µM [1] | inhibition at 25 µM [2] | CC50 at 3 days [1] | inhibition of HCoV 229E in words [2] |
| --- | --- | --- | --- | --- |
| CC(=O)OC[C@@]1(C)[C@H]2CC[C@@H]3CN(Cc4ccccc4)[C@@H](C4=CCOC4=O)C[C@H]3[C@]2(C)CC[C@H]1OC(C)=O [4a, ((2R,4aS,6aS,7R,8R,10aS,10bR)-8-Acetoxy-3-benzyl-7,10a-dimethyl-2-(2-oxo-2,5-dihydrofuran-3-yl)tetradecahydrobenzo[f]isoquinolin-7-yl)methyl Acetate] | 15.5% | 66.8% |  |  |
| CC(=O)OC[C@@]1(C)[C@H]2CC[C@@H]3CN(Cc4ccc(Br)cc4)[C@@H](C4=CCOC4=O)C[C@H]3[C@]2(C)CC[C@H]1OC(C)=O [4d, ((2R,4aS,6aS,7R,8R,10aS,10bR)-8-Acetoxy-3-(4-bromobenzyl)-7,10a-dimethyl-2-(2-oxo-2,5-dihydrofuran-3-yl)tetradecahydrobenzo[f]isoquinolin-7-yl)methyl Acetate] | -3% | 110% |  |  |
| CC(=O)OC[C@@]1(C)[C@H]2CC[C@@H]3CN(Cc4ccc(C(F)(F)F)cc4)[C@@H](C4=CCOC4=O)C[C@H]3[C@]2(C)CC[C@H]1OC(C)=O [4h, ((2R,4aS,6aS,7R,8R,10aS,10bR)-8-Acetoxy-7,10a-dimethyl-2-(2-oxo-2,5-dihydrofuran-3-yl)-3-(4-(trifluoromethyl)benzyl)tetradecahydrobenzo[f]isoquinolin-7-yl)methyl Acetate] | -5.4% | 119% |  |  |
| CC(=O)OC[C@@]1(C)[C@H]2CC[C@@H]3CN(Cc4ccc(O)cc4)[C@@H](C4=CCOC4=O)C[C@H]3[C@]2(C)CC[C@H]1OC(C)=O [4j, ((2R,4aS,6aS,7R,8R,10aS,10bR)-8-Acetoxy-3-(4-hydroxybenzyl)-7,10a-dimethyl-2-(2-oxo-2,5-dihydrofuran-3-yl)tetradecahydrobenzo[f]isoquinolin-7-yl)methyl Acetate] | -5.2% | 55.6% |  |  |
| CC(=O)OC[C@@]1(C)[C@H]2CC[C@@H]3CN(Cc4ccccc4F)[C@@H](C4=CCOC4=O)C[C@H]3[C@]2(C)CC[C@H]1OC(C)=O [4l, ((2R,4aS,6aS,7R,8R,10aS,10bR)-8-Acetoxy-3-(2-fluorobenzyl)-7,10a-dimethyl-2-(2-oxo-2,5-dihydrofuran-3-yl)tetradecahydrobenzo[f]isoquinolin-7-yl)methyl Acetate] | -19.5% | 148% | > 100 µM |  |
| CC(=O)OC[C@@]1(C)[C@H]2CC[C@@H]3CN(Cc4cccc(Cl)c4)[C@@H](C4=CCOC4=O)C[C@H]3[C@]2(C)CC[C@H]1OC(C)=O [4m, ((2R,4aS,6aS,7R,8R,10aS,10bR)-8-Acetoxy-3-(3-chlorobenzyl)-7,10a-dimethyl-2-(2-oxo-2,5-dihydrofuran-3-yl)tetradecahydrobenzo[f]isoquinolin-7-yl)methyl Acetate] | -13.2% | 130% | > 100 µM |  |
| CC(=O)OC[C@@]1(C)[C@H]2CC[C@@H]3CN(Cc4ccc(F)c(Cl)c4)[C@@H](C4=CCOC4=O)C[C@H]3[C@]2(C)CC[C@H]1OC(C)=O [4n, ((2R,4aS,6aS,7R,8R,10aS,10bR)-8-Acetoxy-3-(3-chloro-4-fluorobenzyl)-7,10a-dimethyl-2-(2-oxo-2,5-dihydrofuran-3-yl)tetradecahydrobenzo[f]isoquinolin-7-yl)methyl Acetate] | -4.9% | 102% |  |  |
| CC(=O)OC[C@@]1(C)[C@H]2CC[C@@H]3CN(Cc4ccco4)[C@@H](C4=CCOC4=O)C[C@H]3[C@]2(C)CC[C@H]1OC(C)=O [4o, ((2R,4aS,6aS,7R,8R,10aS,10bR)-8-Acetoxy-3-(furan-2-ylmethyl)-7,10a-dimethyl-2-(2-oxo-2,5-dihydrofuran-3-yl)tetradecahydrobenzo[f]isoquinolin-7-yl)methyl Acetate] | -4.5% | 58.4% |  | weak inhibition effect |
| CC(=O)OC[C@@]1(C)[C@H]2CC[C@@H]3CN(Cc4cccs4)[C@@H](C4=CCOC4=O)C[C@H]3[C@]2(C)CC[C@H]1OC(C)=O [4p, ((2R,4aS,6aS,7R,8R,10aS,10bR)-8-Acetoxy-7,10a-dimethyl-2-(2-oxo-2,5-dihydrofuran-3-yl)-3-(thiophen-2-ylmethyl)tetradecahydrobenzo[f]isoquinolin-7-yl)methyl Acetate] | 4.2% | 26.9% |  | weak inhibition effect |
| CC(=O)OC[C@@]1(C)[C@H]2CC[C@@H]3CN(Cc4cccc5ccccc45)[C@@H](C4=CCOC4=O)C[C@H]3[C@]2(C)CC[C@H]1OC(C)=O [4q, ((2R,4aS,6aS,7R,8R,10aS,10bR)-8-Acetoxy-7,10a-dimethyl-3-(naphthalen-1-ylmethyl)-2-(2-oxo-2,5-dihydrofuran-3-yl)tetradecahydrobenzo[f]isoquinolin-7-yl)methyl Acetate] | -14.7% | 121% |  |  |
| CCCN1C[C@H]2CC[C@@H]3[C@](C)(COC(C)=O)[C@H](OC(C)=O)CC[C@@]3(C)[C@@H]2C[C@@H]1C1=CCOC1=O [4r, ((2R,4aS,6aS,7R,8R,10aS,10bR)-8-Acetoxy-7,10a-dimethyl-2-(2-oxo-2,5-dihydrofuran-3-yl)-3-propyltetradecahydrobenzo[f]isoquinolin-7-yl)methyl Acetate] | -5.6% | 51.4% |  |  |
| CC(=O)OC[C@@]1(C)[C@H]2CC[C@@H]3CN(CCC(C)C)[C@@H](C4=CCOC4=O)C[C@H]3[C@]2(C)CC[C@H]1OC(C)=O [4v, ((2R,4aS,6aS,7R,8R,10aS,10bR)-8-Acetoxy-3-isopentyl-7,10a-dimethyl-2-(2-oxo-2,5-dihydrofuran-3-yl)tetradecahydrobenzo[f]isoquinolin-7-yl)methyl Acetate] | 3.2% | 102% |  |  |
| CC(=O)OC[C@@]1(C)[C@H]2CC[C@@H]3CN(C4CCCC4)[C@@H](C4=CCOC4=O)C[C@H]3[C@]2(C)CC[C@H]1OC(C)=O [4w, ((2R,4aS,6aS,7R,8R,10aS,10bR)-8-Acetoxy-3-cyclopentyl-7,10a-dimethyl-2-(2-oxo-2,5-dihydrofuran-3-yl)tetradecahydrobenzo[f]isoquinolin-7-yl)methyl Acetate] | -4.5% | 11.3% |  |  |
| CC(=O)OC[C@@]1(C)[C@H]2CC[C@@H]3CN(C4CCCCCC4)[C@@H](C4=CCOC4=O)C[C@H]3[C@]2(C)CC[C@H]1OC(C)=O [4y, ((2R,4aS,6aS,7R,8R,10aS,10bR)-8-Acetoxy-3-cycloheptyl-7,10a-dimethyl-2-(2-oxo-2,5-dihydrofuran-3-yl)tetradecahydrobenzo[f]isoquinolin-7-yl)methyl Acetate] | -18.2% | 135% | > 100 µM |  |
| Cc1ccc(CN2C[C@H]3CC[C@@H]4[C@]5(C)COC(C)(C)O[C@@H]5CC[C@@]4(C)[C@@H]3C[C@@H]2C2=CCOC2=O)cc1 [9f, 3-((4aR,4bS,6aS,9R,10aR,10bS,12aR)-2,2,4a,10b-Tetramethyl-8-(4-methylbenzyl)tetradecahydro-4H-[1,3]dioxino[5′,4′:3,4]benzo[1,2-f]isoquinolin-9-yl)furan-2(5H)-one] | -1.6% | 100% | > 100 µM | good inhibition |
| CC1(C)OC[C@@]2(C)[C@H]3CC[C@@H]4CN(Cc5ccc(C(C)(C)C)cc5)[C@@H](C5=CCOC5=O)C[C@H]4[C@]3(C)CC[C@H]2O1 [9g, 3-((4aR,4bS,6aS,9R,10aR,10bS,12aR)-8-(4-(tert-Butyl)benzyl)-2,2,4a,10b-tetramethyltetradecahydro-4H-[1,3]dioxino[5′,4′:3,4]benzo[1,2-f]isoquinolin-9-yl)furan-2(5H)-one] | -0.2% | 103% |  |  |
| CC1(C)OC[C@@]2(C)[C@H]3CC[C@@H]4CN(Cc5ccc([N+](=O)[O-])cc5)[C@@H](C5=CCOC5=O)C[C@H]4[C@]3(C)CC[C@H]2O1 [9h, 3-((4aR,4bS,6aS,9R,10aR,10bS,12aR)-2,2,4a,10b-Tetramethyl-8-(4-nitrobenzyl)tetradecahydro-4H-[1,3]dioxino[5′,4′:3,4]benzo[1,2-f]isoquinolin-9-yl)furan-2(5H)-one] | -4.7% | 102% |  |  |
| C[C@@]12COCO[C@@H]1CC[C@]1(C)[C@@H]2CC[C@@H]2CN(Cc3cccs3)[C@@H](C3=CCOC3=O)C[C@H]21 [10d, 3-((4aR,4bS,6aS,9R,10aR,10bS,12aR)-4a,10b-Dimethyl-8-(thiophen-2-ylmethyl)tetradecahydro-4H-[1,3]dioxino[5′,4′:3,4]benzo[1,2-f]isoquinolin-9-yl)furan-2(5H)-one] | -13.4% | 58.6% |  |  |
| C[C@]1(CO)[C@H]2CC[C@@H]3CN(Cc4ccccc4)[C@@H](C4=CCOC4=O)C[C@H]3[C@]2(C)CC[C@H]1O [11a, 3-((2R,4aS,6aS,7R,8R,10aS,10bR)-3-Benzyl-8-hydroxy-7-(hydroxymethyl)-7,10a-dimethyltetradecahydrobenzo[f]isoquinolin-2-yl)furan-2(5H)-one] | -4.8% | 39.7% |  |  |
| C=C1CC[C@@H]2[C@](C)(CO)[C@H](O)CC[C@@]2(C)[C@@H]1C/C=C1/C(=O)OC[C@H]1O [andrographolide 1, andrographolide, reference compound] | 23.6% | 34.8% |  |  |

Source: publication PMC9301648 (ACS Omega, 2022)
